Calb FLC = C. albicans growth modulation with fluconazole; C. albicans CaCi-2 (fluconazole-resistant clinical isolate) + fluconazole, Alamar Blue growth, 48 h; hit rate 0.57% among 300,000; growth inhibition, % (no concentration beside the values); AID 1979;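 active means growth inhibition above about 58% in most replicates, limit read from the data, passing the limit was not always enough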;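 further: all wells also contain fluconazole at 8 µg/ml as a sub-toxic cotreatment; 0% = median of DMSO wells and 100% = median of geldanamycin control wells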
T cruzi inh = blocks replication of Trypanosoma cruzi | T. cruzi beta-gal in NIH3T3, luminescence, 90 h | inhibition, % (no concentration beside the values) | hit rate 1.4% among 300,000;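 active means mean inhibition across valid replicates above about 55%, limit read from the data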;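 further: signal also drops with host cell toxicity which is not excluded here; 0% = plate median of DMSO wells and 100% = zero luminescence signal; higher percent means less beta-gal luminescence so fewer parasites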
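assay system = mouse NIH/3T3 fibroblasts infected with β-gal-expressing T. cruzi Tulahuen C4 | input = 5,000 NIH/3T3 host cells per well | buffer or medium = DMEM plus 2% FBS | timing = 3 h host attachment, then at least 90 h co-culture | measured by = GalScreen luminescence, 60 min | evaluation = luminescence reflecting intracellular parasite burden, expressed as percent inhibition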
PolyA inhibitor = blocks polyadenylation in yeast reporter cells | S. cerevisiae SKY197-pL101 polyadenylation reporter, beta-gal luminescence; efflux-impaired pdr1/pdr3 knockout yeast; score 100 = 6 SD above DMSO | activity score, % at 12 µM | hit rate 0.02% among 300,000 | AID 1875;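 active means lowest replicate activity score at least 50, where 100 means six control SD above control mean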;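 further: yeast exposed to compound for 9 h at 30 °C; higher score means more reporter readthrough which indicates perturbed polyadenylation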
Lmaj promast = inhibitors of Leishmania major promastigote growth; Leishmania major promastigotes, resazurin fluorescence viability; inhibition, % at 10 µM; hit rate 9% among 200,000; in the data active means inhibition above about 50%;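 further: promastigotes grown with compound for 44 hours at 28 °C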
NALP3 yeast inh = blocks the NALP3 inflammasome reconstituted in yeast; inhibition, % at 10 µM; AID 2825; Yeast reconstituted NLRP3/ASC/caspase-1, beta-gal luminescence, 24 h; hit rate 0.39% among 330,000;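 active means inhibition of 50% or more; inactive means inhibition below 50%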;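 further: plate controls were induced DMSO wells for no effect and uninduced yeast grown without galactose for full effect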
NALP1 yeast inh = inhibitors of NALP1 inflammasome in yeast | inhibition, % at 10 µM | hit rate 0.61% among 280,000 | AID 2071 | S. cerevisiae NALP1/ASC/caspase-1 growth, X-gal OD620, 72 h; in the data active means inhibition mostly above about 24%, no sharp cut-off; inactive means mostly below about 32%
* marks the source's active call; other numbers are inactive results. Only a selection was taken, and hits are over-represented in it overall.

Results for CC(C)NS(=O)(=O)c1ccc(OCC(=O)Nc2ccc3c(c2)OCO3)cc1 ?
Calb FLC: -13; T cruzi inh: -6; PolyA inhibitor: -7; Lmaj promast: 1; NALP3 yeast inh: 26; NALP1 yeast inh: -4

What do the screens show for `O=C1N(CCCCN2C(=O)C3(OCCO3)c3ccccc32)c2ccccc2C12OCCO2`?
Calb FLC: 0; T cruzi inh: 2; PolyA inhibitor: 9; Lmaj promast: 59*; NALP3 yeast inh: -2; NALP1 yeast inh: -14

How did COc1ccc(Nc2nnc(SCC(=O)c3cc(C)n(CC4CCCO4)c3C)s2)cc1 (stereo not given) do in these assays?
Lmaj promast: 50*; NALP3 yeast inh: 12; NALP1 yeast inh: -7

What do the screens show for `Cc1ccc(S(=O)(=O)N2CCC(C(=O)NNC(=O)c3ccc(F)cc3)CC2)cc1`?
Calb FLC: 10; T cruzi inh: -21; PolyA inhibitor: 3; Lmaj promast: -7; NALP3 yeast inh: 1; NALP1 yeast inh: -13

What do the screens show for `COCCNC(=O)COc1ccc(C)cc1C(=O)c1cc(C#N)c(=O)n(C2CC2)c1`?
Calb FLC: -4; T cruzi inh: -4; PolyA inhibitor: 15; Lmaj promast: 3; NALP3 yeast inh: 2; NALP1 yeast inh: -4

How did CC1C(c2ccccc2)N(C)C(c2ccccc2)CC1(O)c1ccc(F)cc1 (stereo not given) do in these assays?
Calb FLC: -5; T cruzi inh: 58*; PolyA inhibitor: -6; Lmaj promast: 49; NALP1 yeast inh: 23

What do the screens show for `O=C(Nc1ccc2c(c1)OCO2)c1ccc2c(c1)OCO2`?
Calb FLC: 1; T cruzi inh: -8; PolyA inhibitor: -2; Lmaj promast: -2; NALP3 yeast inh: 20; NALP1 yeast inh: 34

Results for Cc1ccccc1S(=O)(=O)c1c(C)cc(C)n(C(C)C)c1=O ?
Calb FLC: 3; T cruzi inh: 12; PolyA inhibitor: -6; Lmaj promast: 89*; NALP3 yeast inh: -15; NALP1 yeast inh: -12

What do the screens show for `CNCC/C=C1/c2ccccc2CSc2ccccc21`?
T cruzi inh: -1; PolyA inhibitor: 23; Lmaj promast: 90*; NALP3 yeast inh: 10; NALP1 yeast inh: 10

How did CCN1CCN(CC(O)COCCOc2ccc(Br)cc2)CC1 (stereo not given) do in these assays?
Calb FLC: -1; T cruzi inh: 21; PolyA inhibitor: 8; Lmaj promast: -6; NALP3 yeast inh: 30; NALP1 yeast inh: 21

Results for CN1CCN(c2ccc(S(=O)(=O)N3CCCCC3)cn2)CC1 ?
Calb FLC: -7; T cruzi inh: 7; PolyA inhibitor: 7; Lmaj promast: 18; NALP3 yeast inh: -4; NALP1 yeast inh: -8

What do the screens show for `COc1ccccc1N(C)S(=O)(=O)c1ccc(C(=O)OCC(N)=O)cc1`?
Calb FLC: 5; T cruzi inh: -32; PolyA inhibitor: 24; Lmaj promast: 24; NALP3 yeast inh: 22; NALP1 yeast inh: 16

How did Cc1ccc(Cl)c(OCCN2CCCC(C)C2)c1 (stereo not given) do in these assays?
Calb FLC: -1; T cruzi inh: -26; PolyA inhibitor: -52; Lmaj promast: 91*; NALP3 yeast inh: 26; NALP1 yeast inh: 37

What do the screens show for `CCN(CC(=O)Nc1ccc(S(=O)(=O)N2CCCC2)cc1)CC(=O)Nc1ccccc1C(F)(F)F`?
NALP3 yeast inh: 23

What do the screens show for `CN(C)CCCN(C(=O)c1ccco1)c1nc2c(F)cc(F)cc2s1`?
Calb FLC: -29; T cruzi inh: 57*; PolyA inhibitor: 6; Lmaj promast: 1; NALP3 yeast inh: 9; NALP1 yeast inh: 21

Results for COc1ccc(Cl)cc1/C=C/c1ccc2cccc(O)c2n1 ?
Calb FLC: 11; T cruzi inh: 34; PolyA inhibitor: 2; NALP3 yeast inh: 26; NALP1 yeast inh: -4

Results for Cc1ccc(-n2c(N)c(C#N)c(-c3ccccc3)c(C#N)c2=O)cc1 ?
Calb FLC: -15; T cruzi inh: -4; PolyA inhibitor: 3; Lmaj promast: -3; NALP3 yeast inh: 6; NALP1 yeast inh: -5

Results for O=C(Nc1ccccc1-c1ccccc1)C1CCCC1 ?
Calb FLC: -12; T cruzi inh: -8; PolyA inhibitor: -22; Lmaj promast: 0; NALP3 yeast inh: -35; NALP1 yeast inh: -15

How did Cc1ccc(-c2nc(CSCC(=O)NCCCN3CCOCC3)c(C)o2)cc1 do in these assays?
Calb FLC: -1; T cruzi inh: 1; PolyA inhibitor: 21; Lmaj promast: 53*; NALP3 yeast inh: 24; NALP1 yeast inh: 2

High-throughput results deposited in PubChem by several laboratories.
